In PubChem BioAssay:
Results filed as inconclusive are left out.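 Rule for the calls, unless noted: active = inhibition over a set limit, the all-compound mean plus 3 SD, in both replicate runs; inconclusive = over that limit in just one replicate run; inactive = at or under that limit in both runs.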

Assays:
[1] = OD615 S. cerevisiae growth inhibition, permissive medium, pilot counter-assay, permissive growth control for S. cerevisiae lifespan shortening project (AID 705;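 active = growth inhibition above 25% in both replicates, a cutoff set 3 SD above the mean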); settings: OD615, 24 h, at 10 µM, stronger effect = higher value
Procedure, shortened: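 System: S. cerevisiae with engineered DeaD lifespan system / Measured by: absorbance (optical density) at 615 nm / Read-out: reduction in yeast growth (OD615) / Times: 4 h cell pre-growth, 24 h exposure at 30 °C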

[2] = Restrictive medium S. cerevisiae growth inhibition, OD615, pilot screen of yeast lifespan reduction project, restrictive growth control (AID 706;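 active = growth inhibition above a set limit, 3 SD over mean compound inhibition, in both replicates, cut at about 43% in these data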;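 note: modified DeaD lifespan yeast strain shifted to restrictive glucose medium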); settings: OD615, 48 h, at 10 µM, stronger effect = higher value
Procedure, shortened: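 System: Engineered S. cerevisiae DeaD strain | Buffer or medium: Glucose-based CSMM-D restrictive medium | Schedule: 4 h pre-incubation, 48 h exposure at 30 °C | Technique: Optical density at 615 nm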

[3] = viability gain of MRP-1-high H69AR cells under doxorubicin, pilot screen, MRP-1 activator project, CellTiter-Glo, duplicate (AID 807;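 active = viability increase at or above a cutoff of the median across tested compounds plus 3 SD, cut at about 8.5% in these data, passing the limit was not always enough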;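 note: compound pretreatment 18-22 h then 72 h combined with doxorubicin; 0% = doxorubicin alone and 100% = vehicle without doxorubicin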); settings: H69AR viability with doxorubicin, CellTiter-Glo luminescence; at 10 µM; stronger effect = higher value
[4] = growth suppression of beta-catenin knockout HCT116, pilot screen, human colon tumor cells (AID 823;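 active = cell viability at or below a set limit in both duplicate runs, the limit being the all-compound median minus 4 SD, cut at about 23% in these data, passing the limit was not always enough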;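 note: 0% = wells killed by 20 µM Hyamine and 100% = untreated DMSO cell wells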); settings: CellTiter-Glo, 60 h, at 10 µM, stronger effect = lower value
[5] = growth suppression of PTEN-deleted HCT116, pilot screen, cell-based, HCT116 clonal line, CellTiter-Glo (AID 824;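 active = viability at or below 27.92% in each of two runs, the all-compound median minus 4 SD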;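 note: 0% = 20 µM Hyamine control and 100% = vehicle cell control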); settings: 60 h, at 10 µM, stronger effect = lower value
[6] = inhibitors of the yeast RAM network, pilot screen, dse1pr::URA3 reporter, 5-FOA selection (AID 869);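 note: 0% = DMSO wells with no growth and 100% = 10 µM 1-NA-PP1 with full growth; RAM network block rescues cells from 5-FOA so hits raise OD615 growth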; settings: S. cerevisiae dse1pr::URA3 5-FOA growth, OD615, 2 d; at 10 µM; stronger effect = higher value; strain carries analog-sensitive mutant Cbk1 kinase
[7] = RAM signaling pathway blockade in yeast – S. cerevisiae, Pdr1DBD-CYC8 efflux-inhibited sensitized strain, primary screen (AID 1298;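 active = RAM network inhibition above 8.4% in each of two replicates, 3 SD over the compound average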;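 note: 0% = DMSO untreated cells without growth and 100% = 10 µM 1-NA-PP1 full growth; higher means more yeast growth rescued from 5-FOA killing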); settings: S. cerevisiae cbk1-as DSE1-URA3 strain, 5-FOA growth OD615, 2 d; at 50 µM; stronger effect = higher value

COc1ccccc1-c1cc(N)n(S(=O)(=O)c2ccc(F)c(C)c2)n1
inactive: growth inhibition [1] -9.16% | growth inhibition [2] -5.82% | viability increase [3] -3.08% | viability [4] 55% | viability [5] 64% | inhibition [6] 4.39% | RAM network inhibition [7] 3.97%

COc1cccc(Nc2cc(C)nc3nc(C)nn23)c1
inactive: growth inhibition [1] -0.125% | growth inhibition [2] 4.21% | viability increase [3] -1.69% | viability [4] 108% | viability [5] 97.6% | inhibition [6] 1.68% | RAM network inhibition [7] 2.37%

CC(NC(=O)Cn1cc2c(n1)CCCCC2)c1ccccc1 (configuration not stated)
inactive: growth inhibition [1] -0.875% | growth inhibition [2] 2.88% | viability increase [3] 3.53% | viability [4] 101% | viability [5] 100% | inhibition [6] -0.32% | RAM network inhibition [7] 0.87%

CCCNc1nc2c(c(=O)[nH]c(=O)n2C)n1Cc1ccc(F)cc1
inactive: growth inhibition [1] -1.32% | growth inhibition [2] -1.12% | viability increase [3] -2% | viability [4] 104% | viability [5] 92.9% | inhibition [6] 0.945% | RAM network inhibition [7] 0.57%

CCOc1ccc(N(CC(=O)NC(C)(C)C)S(=O)(=O)c2c(C)noc2C)cc1
inactive: growth inhibition [1] -19.9% | growth inhibition [2] -9.45% | viability increase [3] -4.94% | viability [4] 81.5% | viability [5] 81.8% | inhibition [6] 0.36% | RAM network inhibition [7] -1%

CCCNc1nc2c(c(=O)[nH]c(=O)n2C)n1CCc1ccccc1
inactive: growth inhibition [1] -3.82% | growth inhibition [2] 0.97% | viability increase [3] -1.3% | viability [4] 112% | viability [5] 103% | inhibition [6] 1.56% | RAM network inhibition [7] 5.88%

CC(=NCc1cccnc1)C1=C(O)c2ccccc2C1=O
inactive: growth inhibition [1] -0.03% | growth inhibition [2] 9.76% | viability increase [3] -0.85% | viability [4] 97.2% | viability [5] 96.4% | inhibition [6] 0.665% | RAM network inhibition [7] -0.3%

Cc1nnc(NC(=O)c2oc3cc(C)c(C)cc3c2C)s1
inactive: growth inhibition [1] -3.77% | growth inhibition [2] -4.99% | viability increase [3] -0.05% | viability [4] 105% | viability [5] 99.8% | inhibition [6] 1.64% | RAM network inhibition [7] 5.7%

CN(CC(=O)NC1CCCc2ccccc21)S(=O)(=O)c1ccc2c(c1)c(=O)n(C)c(=O)n2C (configuration not stated)
inactive: growth inhibition [1] -9.17% | growth inhibition [2] -10.7% | viability increase [3] -3.54% | viability [4] 95.3% | viability [5] 94% | inhibition [6] 2.24% | RAM network inhibition [7] 1.42%

COc1ccc(N2C(=O)CCC(C(=O)N3CCC(C(N)=O)CC3)C2c2ccc(F)cc2)cc1 (configuration not stated)
inactive: growth inhibition [1] -5.89% | growth inhibition [2] -16.2% | viability increase [3] -0.33% | viability [4] 99.6% | viability [5] 102% | inhibition [6] 1.6% | RAM network inhibition [7] 3.66%

Cc1nc2cc(-c3cccc(F)c3)nn2c(C)c1CCC(=O)NC(C)CCc1ccco1 (configuration not stated)
inactive: growth inhibition [1] -10.1% | growth inhibition [2] -2.46% | viability increase [3] -1.36% | viability [4] 69.7% | viability [5] 72.6% | inhibition [6] 0.955% | RAM network inhibition [7] 3.16%

COc1ccc(NC(=O)N(Cc2ccc(C)cc2)Cc2ccccn2)c(OC)c1
inactive: growth inhibition [1] -3.04% | growth inhibition [2] 7.11% | viability increase [3] -1.9% | viability [4] 91% | viability [5] 96% | inhibition [6] 0.455% | RAM network inhibition [7] 4.18%

COC1CCCCC1NS(=O)(=O)c1ccc(Cl)cc1 (configuration not stated)
inactive: growth inhibition [1] 1.43% | growth inhibition [2] 2.45% | viability increase [3] -1.67% | viability [4] 93.3% | viability [5] 99.6% | inhibition [6] -0.11% | RAM network inhibition [7] -1.18%

CCOc1ccc(N(CC(=O)O)S(=O)(=O)c2ccc(OC)c(OC)c2)cc1
inactive: growth inhibition [1] -8.3% | growth inhibition [2] -13.4% | viability increase [3] -0.45% | viability [4] 95.5% | viability [5] 95.3% | inhibition [6] 1.32% | RAM network inhibition [7] 1.05%

Cc1ccc2c(CC(=O)O)coc2c1
inactive: growth inhibition [1] -5.59% | growth inhibition [2] 27.6% | viability increase [3] -0.46% | viability [4] 89.3% | viability [5] 97.5% | inhibition [6] -0.825% | RAM network inhibition [7] -1.05%

c1cc2c3c(cccc3c1)C(N1CCCCC1)=N2
inactive: growth inhibition [1] 1.8% | growth inhibition [2] -3.38% | viability increase [3] -4.54% | viability [4] 72.1% | viability [5] 74.4% | inhibition [6] 0.665% | RAM network inhibition [7] 1.88%

CCN(CC)S(=O)(=O)c1ccc(C(=O)OCC(=O)N2CCN(C(=O)c3ccco3)CC2)cc1
inactive: growth inhibition [1] -8.4% | growth inhibition [2] -3.91% | viability increase [3] 0.34% | viability [4] 89.7% | viability [5] 93.6% | inhibition [6] 1.86% | RAM network inhibition [7] 1.24%

COc1ccc(CC(=O)N2CC3(C)CC2CC(C)(C)C3)cc1OC (configuration not stated)
inactive: growth inhibition [1] -8.12% | growth inhibition [2] -2.29% | viability increase [3] -2.91% | viability [4] 92.7% | viability [5] 88.2% | inhibition [6] 2.62% | RAM network inhibition [7] 6.83%

CCN(CC)S(=O)(=O)c1ccc(C(=O)C(C#N)c2ccccn2)cc1 (configuration not stated)
inactive: growth inhibition [1] -12.8% | growth inhibition [2] -19.5% | viability increase [3] 1.28% | viability [4] 95.3% | viability [5] 102% | inhibition [6] 0.455% | RAM network inhibition [7] 5.32%

Cn1ccnc1-c1nc2ccccc2[nH]c1=O
inactive: growth inhibition [1] -6.04% | growth inhibition [2] -15.6% | viability increase [3] -1.95% | viability [4] 101% | viability [5] 95.5% | inhibition [6] -0.695% | RAM network inhibition [7] -0.73%

COC(=O)c1ccccc1NC(=O)Cn1cc2c(n1)CCC(C)C2 (configuration not stated)
inactive: growth inhibition [1] 0.34% | growth inhibition [2] -0.81% | viability increase [3] -0.23% | viability [4] 92.9% | viability [5] 87.9% | inhibition [6] 1.79% | RAM network inhibition [7] 3.66%

CCCCCn1c(SCCOCC)nc2c1c(=O)[nH]c(=O)n2C
inactive: growth inhibition [1] -10.1% | growth inhibition [2] -15.6% | viability increase [3] -0.61% | viability [4] 96.2% | viability [5] 97.2% | inhibition [6] 1.75% | RAM network inhibition [7] 4.65%

O=C(Cn1cc2c(n1)CCCC2)NCCCN1CCCC1
inactive: growth inhibition [1] -3.79% | growth inhibition [2] 4.09% | viability increase [3] 0.07% | viability [4] 105% | viability [5] 99.3% | inhibition [6] -0.37% | RAM network inhibition [7] 1.62%

Cc1nc2ccc3nc(NC(=O)C4COc5ccccc5O4)sc3c2s1 (configuration not stated)
inactive: growth inhibition [1] -10.6% | growth inhibition [2] 0.74% | viability increase [3] -4.93% | viability [4] 86.8% | viability [5] 80.6% | inhibition [6] 1.55% | RAM network inhibition [7] -0.06%

CC(C)N(CCc1ccncc1)C(=O)Nc1ccc(Cl)c(Cl)c1
inactive: growth inhibition [1] -4.55% | growth inhibition [2] -1.79% | viability increase [3] -0.23% | viability [4] 81.1% | viability [5] 87.8% | inhibition [6] 2.42% | RAM network inhibition [7] 3.94%

O=C(COC(=O)C(O)c1ccccc1)c1ccc2c(c1)OCCO2 (configuration not stated)
inactive: growth inhibition [1] -4.38% | growth inhibition [2] -9.29% | viability increase [3] -0.39% | viability [4] 97.1% | viability [5] 106% | inhibition [6] 1.27% | RAM network inhibition [7] 4.89%

CSC1=NCCN1C(=O)c1ccc(Br)o1
inactive: growth inhibition [1] -2.9% | growth inhibition [2] -7.89% | viability increase [3] 2.54% | viability [4] 102% | viability [5] 94.5% | inhibition [6] 0.975% | RAM network inhibition [7] 7.19%

O=C(c1ccc(F)cc1)c1cn[nH]c1-c1ccccc1O
inactive: growth inhibition [1] -15.3% | growth inhibition [2] -15.9% | viability increase [3] -1.5% | viability [4] 99.5% | viability [5] 94.9% | inhibition [6] 2.42% | RAM network inhibition [7] 4.4%

CCN(CC)c1ccc(/C=N/n2c(C)cc(C)cc2=O)cc1
inactive: growth inhibition [1] 0.085% | growth inhibition [2] 7.67% | viability increase [3] -0.57% | viability [4] 105% | viability [5] 93% | inhibition [6] 0.145% | RAM network inhibition [7] 1.36%

CCOC(=O)CN1CC23C=CC(O2)C(C(=O)NCc2ccc(C)cc2)C3C1=O (configuration not stated)
inactive: growth inhibition [1] -6.12% | growth inhibition [2] -3.33% | viability increase [3] -0.1% | viability [4] 99.5% | viability [5] 109% | inhibition [6] 1.29% | RAM network inhibition [7] 1.3%

CC(=O)c1ccc(N2CCN(C(=O)c3cc4c(=O)n(C)c5ccccc5c4n3C)CC2)cc1
inactive: growth inhibition [1] -6.79% | growth inhibition [2] -16.3% | viability increase [3] -3.01% | viability [4] 96.5% | viability [5] 88.5% | inhibition [6] 1.98% | RAM network inhibition [7] 2.91%

CCOc1ccc(Nc2cc(C)nc3nc(C)nn23)cc1
inactive: growth inhibition [1] -10.9% | growth inhibition [2] 5.96% | viability increase [3] -3.11% | viability [4] 110% | viability [5] 93.9% | inhibition [6] 0.67% | RAM network inhibition [7] 2.62%

COc1ccc(N2CSC3=C(C#N)C(c4cccc(OC)c4OC)CC(=O)N3C2)cc1 (configuration not stated)
inactive: growth inhibition [1] -1.74% | growth inhibition [2] 26.5% | viability increase [3] -4.01% | viability [4] 95.6% | viability [5] 92.6% | inhibition [6] 1.48% | RAM network inhibition [7] 3.83%

CCOC(=O)COc1cc2c(C(=O)OCC)c(C)oc2cc1Br
inactive: growth inhibition [1] -10% | growth inhibition [2] -2.66% | viability increase [3] -2.07% | viability [4] 89.3% | viability [5] 89.8% | inhibition [6] 1.04% | RAM network inhibition [7] 12.8%

COc1ccc(-c2nc(CS(=O)(=O)CC(=O)Nc3ccc(Cl)cc3)c(C)o2)cc1
inactive: growth inhibition [1] -8.75% | growth inhibition [2] -7.49% | viability increase [3] -2.64% | viability [4] 48.5% | viability [5] 49.6% | inhibition [6] 2.77% | RAM network inhibition [7] 3.02%

COc1ccc(C2=NOC(C(=O)Nc3c(C)n(C)n(-c4ccccc4)c3=O)C2)cc1OC (configuration not stated)
inactive: growth inhibition [1] -9.01% | growth inhibition [2] -7.64% | viability increase [3] 1.69% | viability [4] 102% | viability [5] 106% | inhibition [6] 0.4% | RAM network inhibition [7] 4.75%
